Bioassay records (PubChem)
Rows were chosen to be rich in hits. Some 2% of all compounds tested hit in one or more screens of this group.
Myeloid diff MLP – compounds promoting myeloid differentiation; AID 624256; actives 1% (n = 360,000); ER-HoxA9 myeloid progenitors, lysozyme-GFP differentiation, flow cytometry; calls only at 10 µM;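 active means normalized GFP-positive differentiation at or above the plate's own cutoff, the solvent-only control mean plus 3 SD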;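 further: cells exposed to compound for four days before flow analysis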
NR2E3 ag-1 – NR2E3 (human) agonism. GST-NR2E3/biotin-RetCOR TR-FRET, 1536-well. inhibition of corepressor binding, % at 4.78 µM. actives 0.12% (n = 320,000). Q9Y5X4;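 active means percent inhibition above the cutoff of mean plus 3 SD of all tested compounds, set per screening campaign, cut at about 20% in these data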;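 further: 0% = DMSO wells and 100% = biotin wells as full block of FRET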
Target sequence (Q9Y5X4 whole entry, looked up): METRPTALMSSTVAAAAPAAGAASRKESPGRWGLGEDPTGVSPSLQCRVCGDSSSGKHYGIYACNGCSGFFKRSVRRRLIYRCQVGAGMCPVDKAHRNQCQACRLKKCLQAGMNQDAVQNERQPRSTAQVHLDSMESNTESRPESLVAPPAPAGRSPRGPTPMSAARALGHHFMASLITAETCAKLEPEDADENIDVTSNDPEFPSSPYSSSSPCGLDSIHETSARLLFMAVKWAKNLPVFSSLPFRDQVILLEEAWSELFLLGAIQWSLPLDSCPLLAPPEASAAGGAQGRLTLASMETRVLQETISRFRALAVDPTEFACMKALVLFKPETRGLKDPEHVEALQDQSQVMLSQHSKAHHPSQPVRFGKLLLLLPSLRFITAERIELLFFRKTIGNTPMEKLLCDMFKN
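Format: 1536-well format; test system: GST-NR2E3 and biotin-RetCOR proteins; read-out basis: percent inhibition of TR-FRET ratio; timing: 5 h incubation at 4 °C; detection: time-resolved FRET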
FXN GAA850 act – increases GAA850 frataxin promoter reporter activity; actives 0.56% (n = 360,000); activation, % at 6 µM; HEK293 lucGAA850 FXN promoter luciferase reporter, 24 h; percent of 10 µM SAHA response;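 active means activation above the average of all compounds screened plus 3 SD, cutoff fixed separately per campaign, cut at about 7.5% in these data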;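 further: 0% = DMSO wells and 100% = 10 µM SAHA wells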
NR2E3 ag-2 – agonists of human NR2E3 nuclear receptor; Q9Y5X4; CHO-S Gal4-NCOR/VP16-NR2E3 two-hybrid, luciferase; inhibition of corepressor binding, % at 3.98 µM; actives 0.35% (n = 360,000);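 active means inhibition above the mean of all tested compounds plus 3 SD, cut at about 70% in these data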;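 further: 0% = DMSO with NR2E3 transfected cells and 100% = cells lacking NR2E3 construct; higher means lower luciferase signal from less NR2E3 corepressor binding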
T cell HTS – T cell immune modulators affecting CD8 T cell-vesicle binding | response (vesicle binding), % at 7 µM | 2C CD8+ T cell-vesicle binding, flow cytometry; active compounds read low | AID 2052 | actives 0.068% (n = 330,000);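 active means response, share of CD8 T cells binding vesicles, and their 90th percentile fluorescence all below set limits, cut at about 80% in these data, passing the limit was not always enough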;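 further: values below 100% mean blocked vesicle binding to the CD8+ T cells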
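Benchmarks: naked versus QL9-loaded vesicles / Assay system: purified 2C TCR transgenic mouse naive CD8+ T cells / Technique: high-throughput flow cytometry with anti-B7-1 and anti-CD8 staining / Timing: Cell–vesicle co-incubation 1.5 h at 37 °C, staining 20 min on ice / Read-out: percent CD8+ FL2 mean versus row control / Probe or stimulus: QL9-loaded Drosophila micro-vesicles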
Myeloid diff – myeloid differentiation induction; shares compounds with Myeloid diff MLP; AID 651706; actives 2% (n = 2,300); ER-HoxA9 myeloid progenitors, GFP/Mac1 double-positive flow; calls only;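 active means share of green or green-and-red cells above 9 and 9% in run 1 or 4 and 3% in run 2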
GFP autofluor – compound fluorescence in myeloid differentiation counter-screen; actives 7.4% (n = 2,300); ER-HoxA9 myeloid progenitors, no estrogen, GFP autofluorescence flow cytometry; vehicle wells 0%, positive control 100%; fluorescence response, % (concentration not given with the values); shares compounds with Myeloid diff MLP;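 active means over 5% cells positive for green fluorescent reporter, or over 2% positive for both it and APC stain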;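 further: range taken on the double positive population between DMSO and positive control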
* hit, by the source's call; i = inactive; nt = no result shown; + = active, no number.

SMILES | Myeloid diff MLP | NR2E3 ag-1 | FXN GAA850 act | NR2E3 ag-2 | T cell HTS | Myeloid diff | GFP autofluor
CCOC(=O)C1(CC)Oc2ccccc2C(c2ccc(OC)cc2)=C1C(=O)OC (configuration not stated) | i | nt | -2.0 | -13.3 | nt | nt | nt
CCc1nn(CC(=O)NCCCN(Cc2ccccc2)C(C)C)c(=O)c2cc3sccc3n12 | + | -1.6 | 2.4 | 8.2 | 183.7 | i | 0.5
COc1cccc(-c2csc(N3CCN(CC(=O)NNC(=O)c4ccc(Cl)cc4)CC3)n2)c1 | i | 0.0 | 0.2 | -5.8 | 409.6 | i | 0.0
Cc1ccc(-c2nc3c(Cl)cc(C(F)(F)F)cn3c2Cc2ccccc2)cc1 | i | nt | nt | 10.0 | nt | nt | nt
O=C(c1cc(COc2ccc3ncccc3c2)on1)N1CCC(O)CC1 | i | 1.0 | 1.9 | -26.5 | 164.1 | nt | nt
Cc1cc(C(=O)COC(=O)c2ccc(NC(=O)CC#N)cc2)c(C)n1CCc1ccc(F)cc1 | i | -2.0 | 1.7 | -37.4 | 419.5 | i | 3.0
O=C(CCc1ccccc1)N/N=C/c1cc(Br)ccc1O | i | 1.4 | -0.9 | -39.4 | 0.0* | i | 0.3
COC(=O)c1ccc(COc2cc(O)c3c(c2)OC(C)(C)CC3=O)cc1 | i | 2.3 | 0.6 | -77.9 | 237.8 | nt | nt
O=C(CCN1C(=O)C2C3C=CC(C4CC34)C2C1=O)Nc1ccc(Cl)cc1O (configuration not stated) | + | 0.0 | 0.1 | 5.9 | 224.2 | i | 0.0
CSc1ncccc1C(=O)OCC(=O)N(C)Cc1ccc(C)cc1 | i | nt | 0.2 | 13.0 | nt | nt | nt
CC(C)(C)CC(=O)Nc1nnc(C(F)(F)F)s1 | i | -1.8 | -0.9 | 26.9 | 177.8 | nt | nt
CN(C)c1ccc(C=C2SC(=S)NC2=O)cc1 | + | nt | 2.5 | -26.2 | nt | i | 0.5
COCC(C)n1c(SCC(=O)NC(=O)NCc2ccccc2)nc2ccccc2c1=O (configuration not stated) | i | nt | 1.5 | 0.2 | 461.1 | nt | nt
CC(C)(C)NC(=S)NC(C)(C)C | i | nt | 3.6 | -16.2 | nt | nt | nt
Cc1ccccc1CN1C(=O)CN(S(C)(=O)=O)CC1(C)C(=O)Nc1ccc2c(c1)OCCO2 (configuration not stated) | i | nt | nt | nt | nt | nt | nt
Cc1ccc(C(=O)C[n+]2cccc3ccccc32)cc1 | + | -1.8 | 2.2 | -10.5 | 259.2 | i | 1.2
O=C(NC(=S)NCCN1CCOCC1)c1cccc(Cl)c1 | i | 4.2 | -1.5 | 1.3 | 425.1 | i | 0.0
CC(=O)c1c(C)[nH]c(C(=O)NNC(=O)COc2cc(C)ccc2C(C)C)c1C | i | nt | 0.7 | -13.2 | 364.3 | i | 0.0
COC(=O)c1ccc(NC(=O)C2CCN(C(=O)c3cc(OC)c(OC)c(OC)c3)CC2)cc1 | i | 0.3 | -0.4 | -9.8 | 373.0 | nt | nt
COC(=O)C1=CN(c2cccc(OCc3ccccc3)c2)C(N)=C(C#N)C1c1cccc(F)c1 (configuration not stated) | i | nt | nt | nt | nt | nt | nt
CCc1c(N)nc(N)nc1Nc1ccc(C)c(C)c1 | i | nt | 0.3 | -4.7 | nt | i | 0.9
CC/C(=N/NC(=O)c1ccc2c(c1)OCO2)c1ccccc1O | i | -3.4 | 0.0 | -66.5 | 158.5 | i | 0.0
CCOc1ccc(OCCC(=O)OCC(=O)NCc2ccccc2)cc1 | i | -1.8 | 1.2 | 2.7 | 884.0 | nt | nt
Cc1cc(C)c(C)c(N=Nc2nc3ccccc3n2C)c1C | i | -2.1 | -6.3 | -17.4 | 264.2 | nt | nt
CCOC(=O)c1ccc(NC(=O)C2CCN(C(=O)c3ccc(OC)c(OC)c3)CC2)cc1 | i | 2.8 | -0.7 | 16.5 | 192.6 | i | 0.0
